{"source": "ChEMBL document CHEMBL4130442", "about": "“Design, synthesis and structure-activity relationship studies of a focused library of pyrimidine moiety with anti-proliferative and anti-metastasis activities in triple negative breast cancer” (Eur J Med Chem, 2017)", "key": {"MDA-MB-231 [1]": {"test_system": "MDA-MB-231", "test": "Effect on total Akt protein level in human MDA-MB-231 cells at 2.5 uM incubated for 24 hrs in presence of PDGFRbeta siRNA by Western blot relative to untreated control", "format": "ADME, cell-based", "conditions": "mda-mb-231, 24 h", "method_in_brief": "(§1)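 MDA-MB-231 cells were exposed for 24 h. Adherent and floating cells were pooled and lysed for 1 h at 4 °C in 50 mM Hepes pH 7.4 with 1% Triton X-100, orthovanadate, NaF, EDTA, PMSF, aprotinin and leupeptin. After 12,000 rpm clearing, equal protein was run on 10-15% SDS-PAGE and blotted to PVDF. Detection used HRP-ECL, with β-actin as loading control and densitometric quantification.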"}, "MDA-MB-231 [2]": {"test_system": "MDA-MB-231", "test": "Induction of autophagy in human MDA-MB-231 cells assessed as change in p62 protein level at 5 uM incubated for 24 hrs by Western blot method relative to untreated control", "format": "functional", "method_in_brief": "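Cells grown in DMEM with 10% FBS under 5% CO2 and treated 24 h across a range of concentrations. Adherent and floating cells were pooled and lysed in Hepes 50 mM pH 7.4 / 1% Triton X-100 buffer with phosphatase and protease inhibitors, 4 °C for 1 h. Equal protein was run on 10-15% SDS-PAGE, blotted to PVDF, probed with Beclin-1, p62 and LC3 antibodies and detected by ECL.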"}, "MDA-MB-231 [3]": {"test_system": "MDA-MB-231", "test": "Effect on total MEK1/2 protein level in human MDA-MB-231 cells at 2.5 uM incubated for 24 hrs in presence of PDGFRbeta siRNA by Western blot relative to untreated control", "format": "cell-based", "conditions": "mda-mb-231, 24 h"}, "[4]": {"target": "T1, Platelet-derived growth factor receptor beta (Homo sapiens, UniProt P09619)", "T1 sequence (P09619 whole entry)": "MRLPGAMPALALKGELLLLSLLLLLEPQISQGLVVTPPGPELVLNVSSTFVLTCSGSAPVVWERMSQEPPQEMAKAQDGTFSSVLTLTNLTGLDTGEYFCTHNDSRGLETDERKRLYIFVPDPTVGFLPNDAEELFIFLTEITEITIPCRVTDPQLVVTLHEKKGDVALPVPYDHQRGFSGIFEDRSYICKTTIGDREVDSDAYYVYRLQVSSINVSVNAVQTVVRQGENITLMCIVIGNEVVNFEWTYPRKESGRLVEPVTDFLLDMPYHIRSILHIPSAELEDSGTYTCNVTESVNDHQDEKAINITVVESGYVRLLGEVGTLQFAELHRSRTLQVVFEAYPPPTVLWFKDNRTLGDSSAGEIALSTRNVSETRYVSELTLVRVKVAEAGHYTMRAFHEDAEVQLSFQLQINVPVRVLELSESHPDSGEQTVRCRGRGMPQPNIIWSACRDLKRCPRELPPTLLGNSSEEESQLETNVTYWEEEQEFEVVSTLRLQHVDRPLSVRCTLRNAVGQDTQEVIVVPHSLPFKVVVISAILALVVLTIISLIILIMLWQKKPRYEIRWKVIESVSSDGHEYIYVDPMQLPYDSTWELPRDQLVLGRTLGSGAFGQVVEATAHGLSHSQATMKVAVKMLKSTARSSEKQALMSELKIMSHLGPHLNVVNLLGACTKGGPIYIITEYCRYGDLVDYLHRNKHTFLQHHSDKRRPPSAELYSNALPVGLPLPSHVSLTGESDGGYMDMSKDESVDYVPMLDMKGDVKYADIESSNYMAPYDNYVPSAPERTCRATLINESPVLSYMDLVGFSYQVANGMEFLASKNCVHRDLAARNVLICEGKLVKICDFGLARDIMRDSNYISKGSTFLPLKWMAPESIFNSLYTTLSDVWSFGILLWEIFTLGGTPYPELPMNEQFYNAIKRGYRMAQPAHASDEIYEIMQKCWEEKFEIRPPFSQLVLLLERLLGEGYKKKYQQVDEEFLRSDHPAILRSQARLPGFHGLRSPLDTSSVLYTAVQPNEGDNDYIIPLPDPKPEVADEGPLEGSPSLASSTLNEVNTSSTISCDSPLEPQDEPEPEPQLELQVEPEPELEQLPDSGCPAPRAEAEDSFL", "test": "Inhibition of PDGFRbeta in human MDA-MB-231 cells assessed as Akt Thr305 phosphorylation level at 2.5 uM incubated for 24 hrs in presence of control siRNA by Western blot relative to untreated control", "format": "cell-based", "method_in_brief": "(§2)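 Cells were transfected with control or PDGFR-β siRNA, then treated with 2.5 μM compound for 24 h. PDGFR-β-AKT-ULK1 pathway phospho-proteins were assessed by western blot: lysis in Hepes pH 7.4 / Triton buffer, 10-15% SDS-PAGE, PVDF, ECL detection, β-actin as loading control.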"}, "MDA-MB-231 [5]": {"test_system": "MDA-MB-231", "test": "Induction of apoptosis in human MDA-MB-231 cells assessed as change in cleaved caspase-3 protein level at 10 uM incubated for 24 hrs by Western blot method relative to untreated control", "format": "functional", "method_in_brief": "as §1"}, "MDA-MB-231 [6]": {"test_system": "MDA-MB-231", "test": "Effect on total mTOR protein level in human MDA-MB-231 cells at 2.5 uM incubated for 24 hrs by Western blot relative to untreated control", "format": "ADME, cell-based", "conditions": "mda-mb-231, 24 h", "method_in_brief": "as §1"}, "MDA-MB-231 [7]": {"test_system": "MDA-MB-231", "test": "Effect on total Akt protein level in human MDA-MB-231 cells at 10 uM incubated for 24 hrs by Western blot relative to untreated control", "format": "ADME, cell-based", "conditions": "mda-mb-231, 24 h", "method_in_brief": "as §1"}, "MDA-MB-231 [8]": {"test_system": "MDA-MB-231", "test": "Effect on total Akt protein level in human MDA-MB-231 cells at 2.5 uM incubated for 24 hrs in absence of PDGFRbeta siRNA by Western blot relative to untreated control", "format": "ADME, cell-based", "conditions": "mda-mb-231, 24 h", "method_in_brief": "as §1"}, "[9]": {"target": "T1, Platelet-derived growth factor receptor beta", "test": "Inhibition of PDGFRbeta in human MDA-MB-231 cells assessed as Akt Thr305 phosphorylation level at 10 uM incubated for 24 hrs by Western blot relative to untreated control", "format": "cell-based", "method_in_brief": "(§3)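 Cells were treated 24 h at several concentrations. Pooled adherent and floating cells were lysed in Hepes 50 mM pH 7.4 / 1% Triton X-100 buffer with vanadate, NaF, EDTA, PMSF, aprotinin and leupeptin. Equal protein was run on 10-15% SDS-PAGE and blotted to PVDF. PDGFR-β-AKT-ULK1 pathway phospho-proteins were probed and detected by ECL, with β-actin as loading control.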"}, "MDA-MB-231 [10]": {"test_system": "MDA-MB-231", "test": "Induction of autophagy in human MDA-MB-231 cells assessed as change in LC3-2 protein level at 2.5 uM incubated for 24 hrs in absence of PDGFRbeta siRNA by Western blot method relative to untreated control", "format": "functional", "method_in_brief": "(§4)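 Before treatment, MDA-MB-231 cells were transfected with control or PDGFR-β siRNA, then exposed to 2.5 μM compound for 24 h. Lysates of pooled adherent and floating cells were immunoblotted (10-15% SDS-PAGE, PVDF, ECL) for PDGFR-β-AKT-ULK1 autophagy signalling markers, with β-actin as loading control.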"}, "MDA-MB-231 [11]": {"test_system": "MDA-MB-231", "test": "Induction of apoptosis in human MDA-MB-231 cells at 2.5 to 10 uM incubated for 24 hrs by Annexin V/propidium iodide staining based flow cytometry", "format": "functional, cell-based"}, "MDA-MB-231 [12]": {"test_system": "MDA-MB-231", "test": "Induction of autophagy in human MDA-MB-231 cells assessed as change in Beclin-1 protein level at 2.5 uM incubated for 24 hrs by Western blot method relative to untreated control", "format": "functional", "method_in_brief": "as §1"}, "[13]": {"target": "T1, Platelet-derived growth factor receptor beta", "test": "Inhibition of PDGFRbeta in human MDA-MB-231 cells assessed as mTOR Ser2448 phosphorylation level at 5 uM incubated for 24 hrs by Western blot relative to untreated control", "format": "cell-based", "method_in_brief": "as §3"}, "[14]": {"target": "T1, Platelet-derived growth factor receptor beta", "test": "Inhibition of PDGFRbeta in human MDA-MB-231 cells assessed as Akt Ser473 phosphorylation level at 2.5 uM incubated for 24 hrs in presence of PDGFRbeta siRNA by Western blot relative to untreated control", "format": "cell-based", "method_in_brief": "as §2"}, "[15]": {"target": "T1, Platelet-derived growth factor receptor beta", "test": "Inhibition of PDGFRbeta in human MDA-MB-231 cells assessed as Akt Thr305 phosphorylation level at 5 uM incubated for 24 hrs by Western blot relative to untreated control", "format": "cell-based", "method_in_brief": "as §3"}, "MDA-MB-231 [16]": {"test_system": "MDA-MB-231", "test": "Effect on total c-Raf protein level in human MDA-MB-231 cells at 5 uM incubated for 24 hrs in presence of PDGFRbeta siRNA by Western blot relative to untreated control", "format": "cell-based", "conditions": "mda-mb-231, 24 h"}, "MDA-MB-231 [17]": {"test_system": "MDA-MB-231", "test": "Effect on total ERK1/2 protein level in human MDA-MB-231 cells at 2.5 uM incubated for 24 hrs in presence of PDGFRbeta siRNA by Western blot relative to untreated control", "format": "cell-based", "conditions": "mda-mb-231, 24 h"}, "MDA-MB-231 [18]": {"test_system": "MDA-MB-231", "test": "Effect on total PDGFRbeta protein level in human MDA-MB-231 cells at 2.5 uM incubated for 24 hrs in presence of control siRNA by Western blot relative to untreated control", "format": "ADME, cell-based", "conditions": "mda-mb-231, 24 h", "method_in_brief": "as §1"}, "[19]": {"target": "T1, Platelet-derived growth factor receptor beta", "test": "Inhibition of PDGFRbeta in human MDA-MB-231 cells assessed as PDGFRbeta Tyr740 phosphorylation level at 10 uM incubated for 24 hrs by Western blot relative to untreated control", "format": "cell-based", "method_in_brief": "as §3"}, "MDA-MB-231 [20]": {"test_system": "MDA-MB-231", "test": "Induction of autophagy in human MDA-MB-231 cells assessed as change in Beclin-1 protein level at 2.5 uM incubated for 24 hrs in presence of PDGFRbeta siRNA by Western blot method relative to untreated control", "format": "functional", "method_in_brief": "as §1"}, "MDA-MB-231 [21]": {"test_system": "MDA-MB-231", "test": "Induction of autophagy in human MDA-MB-231 cells assessed as change in LC3-2 protein level at 2.5 uM incubated for 24 hrs in presence of PDGFRbeta siRNA by Western blot method relative to untreated control", "format": "functional", "method_in_brief": "as §4"}, "[22]": {"target": "T1, Platelet-derived growth factor receptor beta", "test": "Inhibition of PDGFRbeta in human MDA-MB-231 cells assessed as mTOR Ser2448 phosphorylation level at 2.5 uM incubated for 24 hrs by Western blot relative to untreated control", "format": "cell-based", "method_in_brief": "as §3"}, "MDA-MB-231 [23]": {"test_system": "MDA-MB-231", "test": "Effect on total Akt protein level in human MDA-MB-231 cells at 2.5 uM incubated for 24 hrs by Western blot relative to untreated control", "format": "ADME, cell-based", "conditions": "mda-mb-231, 24 h", "method_in_brief": "as §1"}, "[24]": {"target": "T1, Platelet-derived growth factor receptor beta", "test": "Inhibition of PDGFRbeta in human MDA-MB-231 cells assessed as C-Raf Ser259 phosphorylation level at 2.5 uM incubated for 24 hrs in presence of PDGFRbeta siRNA by Western blot relative to untreated control", "format": "cell-based"}}, "note": "Calls of active or inactive are those of the source. The rule behind the calls is not given here."}
{"smiles": "COc1cccc(Nc2cc(N3CCN(C(=O)Nc4ccc(C(F)(F)F)cc4)CC3)ncn2)c1", "values": [{"measurement": "fold change (FC)", "setting": "MDA-MB-231 [1]", "value": 0.63}, {"measurement": "fold change (FC)", "setting": "MDA-MB-231 [2]", "value": 0.43}, {"measurement": "fold change (FC)", "setting": "MDA-MB-231 [3]", "value": 1.05}, {"measurement": "fold change (FC)", "setting": "[4]", "value": 0.1}, {"measurement": "fold change (FC)", "setting": "MDA-MB-231 [5]", "value": 0.32}, {"measurement": "fold change (FC)", "setting": "MDA-MB-231 [6]", "value": 0.37}, {"measurement": "fold change (FC)", "setting": "MDA-MB-231 [7]", "value": 0.76}, {"measurement": "fold change (FC)", "setting": "MDA-MB-231 [8]", "value": 0.62}, {"measurement": "fold change (FC)", "setting": "[9]", "value": 0.12}, {"measurement": "fold change (FC)", "setting": "MDA-MB-231 [10]", "value": 2.87}, {"measurement": "Activity", "setting": "MDA-MB-231 [11]", "value": "Active"}, {"measurement": "fold change (FC)", "setting": "MDA-MB-231 [12]", "value": 2.3}, {"measurement": "fold change (FC)", "setting": "[13]", "value": 0.23}, {"measurement": "fold change (FC)", "setting": "[14]", "value": 0.52}, {"measurement": "fold change (FC)", "setting": "[15]", "value": 0.75}, {"measurement": "fold change (FC)", "setting": "MDA-MB-231 [16]", "value": 0.82}, {"measurement": "fold change (FC)", "setting": "MDA-MB-231 [17]", "value": 1.08}, {"measurement": "fold change (FC)", "setting": "MDA-MB-231 [18]", "value": 0.05}, {"measurement": "fold change (FC)", "setting": "[19]", "value": 0.61}, {"measurement": "fold change (FC)", "setting": "MDA-MB-231 [20]", "value": 4.18}, {"measurement": "fold change (FC)", "setting": "MDA-MB-231 [21]", "value": 3.01}, {"measurement": "fold change (FC)", "setting": "[22]", "value": 0.74}, {"measurement": "fold change (FC)", "setting": "MDA-MB-231 [23]", "value": 0.89}, {"measurement": "fold change (FC)", "setting": "[24]", "value": 0.95}]}
